The subject of one series is CEM. Type of series: cell-based, human. To be noted: CEM ALL cell line; α greater than zero = synergy, less than zero = antagonism. A digest of the protocol:
(§1)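 Cells were grown in RPMI-1640 with 2 mM glutamine and 10% FBS at 37°C, 5% CO₂, and were STR-authenticated and mycoplasma-negative. Mid-log-phase cells were exposed to serial dilutions of the drugs, alone or combined, then read by a modified MTT assay after 3 days. Interaction α (positive = synergy, negative = antagonism) was estimated by modified response surface modeling relative to additivity.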

Series [1] has as its system SORORIN. Nature of the series: Western blot of SORORIN protein level. The format is cell-based, human. The conditions noted are these: NALM6, G2 synchronized cells, highest concentration of DIP 10 µM. On the technique in general: Immunoblotting shows a protein as a band on a membrane.
Series [2] has as its system hiPSC‐derived neurons. Type of series: cell-based, human. To be noted: 72 h, negative α = antagonism. A digest of the protocol: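 Human iPSC-derived peripheral neurons (>90% pure; βIII-tubulin, MAP-2, peripherin and vGLUT2 positive; three lots) were kept per the supplier's protocol. Viability was read as ATP by CellTiter-Glo 2.0 at 72 h after drug treatment. Combination responses were fitted by modified response surface modeling. α is the interaction term versus the additive model: positive means synergy, negative means antagonism.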

In the next series the test system is C57BL/6 J mice. The series is described as follows: Mouse neurotoxicity assessment: mechanical allodynia. The format is in vivo.
Series [3] concerns hiPSC‐derived neurons. Type of series: cell-based, human. To be noted: negative α = antagonism. A digest of the protocol:
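After drug treatment, hiPSC-derived neurons were stained with 5 µg/ml Hoechst 33342 and 10 µg/ml Calcein AM for 10 min at room temperature. Cells were imaged at 10×, with at least 1000 cells per condition in each of five independent experiments. Per-cell values were collected for total neurite outgrowth, number of processes and number of branches. Combination α came from response surface modeling against an additive model.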

The test system of series [4] is phospho‐histone H3 (Ser10). The series is described as follows: Western blot of phospho‐histone H3. Type of series: cell-based, human. The conditions noted are these: CEM, vincristine 2 nM for 24 h with increasing concentrations of DIP.
For series [5] the following is noted: clinical studies; cited from earlier work.
In series [6] the test system is phospho‐histone H3 (Ser10). The series is described as follows: Western blot of phospho‐histone H3. The format is cell-based, human. The conditions noted are these: NALM6, vincristine 2 nM for 24 h with increasing concentrations of DIP.
A short description of series [7]: In vivo pharmacokinetic studies in mice. To be noted: for total plasma concentrations: mice, VCR 0.1 mg/kg intraperitoneal and DIP 200 mg/kg p.o.; for clearance: male, C57BL/6, mouse, plasma, intraperitoneal.
A further series deals with NALM6. Type of series: cell-based, human. To be noted: NALM6 ALL cell line; α greater than zero = synergy, less than zero = antagonism. An outline of the steps:
as §1

In series [8] the test system is SORORIN. The series is described as follows: Western blot of SORORIN protein level. The format is cell-based, human. The conditions noted are these: CEM, G2 synchronized cells, highest concentration of DIP 10 µM.
The conditions of series [9]: cited from earlier work.
For another series, the system named is CEM leukemia cells. Nature of the series: Survival of NSG mice inoculated with human CEM leukemia cells. Type of series: in vivo. The conditions noted are these: once a week, 0.3mg/kg vincristine, p value <0.001.

Counter-ions that a name gives are not always drawn.

As to `OCCN(CCO)c1nc(N2CCCCC2)c2nc(N(CCO)CCO)nc(N3CCCCC3)c2n1` [Dipyridamole], the “CEM α (drug‐drug interaction between vincristine and second drug)” value (from here on “CEM α”) with CEM was determined as 11.6. For the same compound, in the series on SORORIN [1], the SORORIN protein levels entry was “lowest level of SORORIN protein”. The “Viability α (drug‐drug interaction between vincristine and second drug)” value (from here on “Viability α”) in the series with hiPSC‐derived neurons [2] is on record as −3.7. Also, in the series on C57BL/6 J mice (mice, DIP oral gavage with VCR intraperitoneal, day 1 to day 10), the “paw withdrawal response, DIP administered with VCR versus VCR alone” value was “significantly lowered”. For the same compound, in the series on hiPSC‐derived neurons [3], the “Branches α (drug‐drug interaction between vincristine and second drug)” value (“Branches α” below) was −3.43; the “Outgrowth α (drug‐drug interaction between vincristine and second drug)” value (from here on “Outgrowth α”) was −1.98; the “Processes α (drug‐drug interaction between vincristine and second drug)” value (“Processes α” below) is given as −1.75. For the same compound, the “phospho‐histone H3 (Ser10) levels” value in [4] is “dose‐dependent increase”. Besides, in [5], the “plasma concentrations reported clinically” value is at most 6000 ng/mL. Also, the “phospho‐histone H3 (Ser10) levels” value in [6] was “dose‐dependent increase”. Moreover, the total plasma concentrations in series [7] is at most 5000 ng/mL. In the series on NALM6, the “NALM6 α (drug‐drug interaction between vincristine and second drug)” value (shortened to “NALM6 α”) was found to be 4.45. The SORORIN protein levels result with SORORIN [8] is recorded as “lowest level of SORORIN protein”.

On to `OCCOCCN1CCN(C2=Nc3ccccc3Sc3ccccc32)CC1` [Quetiapine fumarate], for which the “CEM α” value with CEM is reported as 0.787. For the same compound, in the series on hiPSC‐derived neurons [2], the “Viability α” value was −0.007. Further, in the series on hiPSC‐derived neurons [3], the “Branches α” value is reported as −2.29; the “Outgrowth α” value was −1.67; the “Processes α” value is on record as −1.25. For the same compound, in the series with NALM6, the “NALM6 α” value was 2.33.

As for `CCOC(=O)c1ccc(C#Cc2ccc3c(c2)C(C)(C)CCS3)nc1` [Tazarotene], the “CEM α” value with CEM is 0.945. The “Viability α” value in the series with hiPSC‐derived neurons [2] is −0.72. Further, in the series on hiPSC‐derived neurons [3], the “Branches α” value was −1.16; the “Outgrowth α” value is −1.63; the “Processes α” value is given as −1.59. The “NALM6 α” value in the series with NALM6 is recorded as 1.42.

Consider `CC[C@]1(O)C[C@H]2CN(CCc3c([nH]c4ccccc34)[C@@](C(=O)OC)(c3cc4c(cc3OC)N(C=O)[C@H]3[C@@](O)(C(=O)OC)[C@H](OC(C)=O)[C@]5(CC)C=CCN6CC[C@]43[C@@H]65)C2)C1` [VCR, Vincristine], for which the paw withdrawal responses result with C57BL/6 J mice (mice receiving VCR alone) is recorded as “significant increase”. Moreover, the “plasma concentrations reported clinically” value in [5] is on record as “up to 31.2 ng/ml”. In addition, in [7], the clearance is 81.3 mL/min/kg and the total plasma concentrations result is on record as “up to 10 ng/ml”. In series [7] (0.1 mg/kg), this compound had a clearance of 99.3 mL/min/kg. Also, the plasma protein binding entry in [9] is “around 75%”. Further, the “survival of mice, VCR and vehicle versus controls” value in the series on CEM leukemia cells is “significantly prolonged survival”.

Source of the values: publication PMC8301581 (Clinical and Translational Science, 2021).
